Experimental data taken from ChEMBL document CHEMBL4387724, “2-Pyridineformamide N(4)-ring incorporated thiosemicarbazones inhibit MCF-7 cells by inhibiting JNK pathway” (Bioorg Med Chem Lett, 2019).
Activity calls are given as the source filed them. The rule behind the calls is not given here.

Tests used:
MCF7 [1] = test: Cytotoxicity against human MCF7 cells assessed as reduction in cell growth incubated for 72 hrs by MTT assay; format: functional, cell-based; conditions: MCF7, 72 h
In short: (§1)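 Cells grown in DMEM with 10% FBS and penicillin-streptomycin at 37 °C, 5% CO2, seeded at 3000 cells/well and attached overnight. Screening series given at 1, 3, 10, 100 μM; follow-up agent at 100 nM–3 μM; both 72 h, with 0.1% DMSO vehicle. MTT (5 mg/mL stock) added for 3 h at 37 °C, formazan dissolved in DMSO, absorbance read at 570 nm. Viability expressed as % of DMSO-treated wells from replicates.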

A-431 [2] = test: Cytotoxicity against human A431 cells assessed as reduction in cell growth incubated for 72 hrs by MTT assay; format: functional, cell-based; conditions: A-431, 72 h; in short: as §1
A-375 [3] = test: Cytotoxicity against human A375 cells assessed as reduction in cell growth incubated for 72 hrs by MTT assay; format: functional, cell-based; conditions: A-375, 72 h; in short: as §1
HeLa [4] = test: Cytotoxicity against human HeLa cells assessed as reduction in cell growth incubated for 72 hrs by MTT assay; format: functional, cell-based; in short: as §1
A-375 [5] = test: Cytotoxicity against human A375 cells assessed as reduction in cell growth at 1 uM incubated for 72 hrs by MTT assay relative to control; format: functional; conditions: A-375, 72 h, read-out: GI; in short: as §1
A-375 [6] = test: Cytotoxicity against human A375 cells assessed as reduction in cell growth at 3 uM incubated for 72 hrs by MTT assay relative to control; format: functional; conditions: A-375, 72 h, read-out: GI; in short: as §1
A-375 [7] = test: Cytotoxicity against human A375 cells assessed as reduction in cell growth at 10 uM incubated for 72 hrs by MTT assay relative to control; format: functional; conditions: A-375, 72 h, read-out: GI; in short: as §1
A-375 [8] = test: Cytotoxicity against human A375 cells assessed as reduction in cell growth at 30 uM incubated for 72 hrs by MTT assay relative to control; format: functional; conditions: A-375, 72 h, read-out: GI
A-375 [9] = test: Cytotoxicity against human A375 cells assessed as reduction in cell growth at 100 uM incubated for 72 hrs by MTT assay relative to control; format: functional; conditions: A-375, 72 h, read-out: GI; in short: as §1
A-431 [10] = test: Cytotoxicity against human A431 cells assessed as reduction in cell growth at 1 uM incubated for 72 hrs by MTT assay relative to control; format: functional; conditions: A-431, 72 h, read-out: GI; in short: as §1
A-431 [11] = test: Cytotoxicity against human A431 cells assessed as reduction in cell growth at 3 uM incubated for 72 hrs by MTT assay relative to control; format: functional; conditions: A-431, 72 h, read-out: GI; in short: as §1
A-431 [12] = test: Cytotoxicity against human A431 cells assessed as reduction in cell growth at 10 uM incubated for 72 hrs by MTT assay relative to control; format: functional; conditions: A-431, 72 h, read-out: GI; in short: as §1
A-431 [13] = test: Cytotoxicity against human A431 cells assessed as reduction in cell growth at 30 uM incubated for 72 hrs by MTT assay relative to control; format: functional; conditions: A-431, 72 h, read-out: GI
A-431 [14] = test: Cytotoxicity against human A431 cells assessed as reduction in cell growth at 100 uM incubated for 72 hrs by MTT assay relative to control; format: functional; conditions: A-431, 72 h, read-out: GI; in short: as §1
HeLa [15] = test: Cytotoxicity against human HeLa cells assessed as reduction in cell growth at 1 uM incubated for 72 hrs by MTT assay relative to control; format: functional; conditions: read-out: GI; in short: as §1
HeLa [16] = test: Cytotoxicity against human HeLa cells assessed as reduction in cell growth at 3 uM incubated for 72 hrs by MTT assay relative to control; format: functional; conditions: read-out: GI; in short: as §1
HeLa [17] = test: Cytotoxicity against human HeLa cells assessed as reduction in cell growth at 10 uM incubated for 72 hrs by MTT assay relative to control; format: functional; conditions: read-out: GI; in short: as §1
HeLa [18] = test: Cytotoxicity against human HeLa cells assessed as reduction in cell growth at 30 uM incubated for 72 hrs by MTT assay relative to control; format: functional; conditions: read-out: GI
HeLa [19] = test: Cytotoxicity against human HeLa cells assessed as reduction in cell growth at 100 uM incubated for 72 hrs by MTT assay relative to control; format: functional; conditions: read-out: GI; in short: as §1
MCF7 [20] = test: Cytotoxicity against human MCF7 cells assessed as reduction in cell growth at 1 uM incubated for 72 hrs by MTT assay relative to control; format: functional; conditions: MCF7, 72 h, read-out: GI; in short: as §1
MCF7 [21] = test: Cytotoxicity against human MCF7 cells assessed as reduction in cell growth at 3 uM incubated for 72 hrs by MTT assay relative to control; format: functional; conditions: MCF7, 72 h, read-out: GI; in short: as §1
MCF7 [22] = test: Cytotoxicity against human MCF7 cells assessed as reduction in cell growth at 10 uM incubated for 72 hrs by MTT assay relative to control; format: functional; conditions: MCF7, 72 h, read-out: GI; in short: as §1
MCF7 [23] = test: Cytotoxicity against human MCF7 cells assessed as reduction in cell growth at 30 uM incubated for 72 hrs by MTT assay relative to control; format: functional; conditions: MCF7, 72 h, read-out: GI
MCF7 [24] = test: Cytotoxicity against human MCF7 cells assessed as reduction in cell growth at 100 uM incubated for 72 hrs by MTT assay relative to control; format: functional; conditions: MCF7, 72 h, read-out: GI; in short: as §1
MCF7 [25] = test: Antiproliferative activity against human MCF7 cells assessed as induction of cell death at 100 nM to 3 uM incubated for 48 hrs by propidium iodide based flow cytometry; format: functional
In short: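 MCF7 cells in DMEM with 10% FBS at 37 °C, 5% CO2, 30,000 cells/well in six-well plates, exposed to 100 nM, 300 nM, 1 μM or 3 μM (0.1% DMSO vehicle) for 48 h per legend (72 h per methods note). Harvested, washed in PBS, stained with propidium iodide (5 μg/mL) 20 min at 4 °C, and % dead cells read by flow cytometry against DMSO control.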

MCF7 [26] = test: Cytotoxicity against human MCF7 cells assessed as reduction in cell growth at 100 nM to 3 uM incubated for 72 hrs by MTT assay; format: functional, cell-based; in short: as §1
MCF7 [27] = test: Antiproliferative activity against human MCF7 cells assessed as inhibition of colony formation at 100 nM to 3 uM incubated for 21 days with every 72 hrs media was change treatment by crystal violet staining based assay; format: functional, cell-based
In short: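 MCF7 cells seeded at 500 cells/well (legend: 1200/well) in six-well plates, left to adhere overnight, then dosed at 100 nM–3 μM. Medium and compound renewed every 72 h over 21 days. Colonies washed with PBS, fixed in 3.7% formaldehyde 20 min, stained with 0.4% crystal violet, rinsed in PBS, then counted.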

MCF7 [28] = test: Induction of apoptosis in human MCF7 cells assessed as increase in Bax protein expression at 100 nM to 3 uM incubated for 48 hrs by immunoblot method; format: functional, cell-based
In short: (§2)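 MCF7 cells seeded at 1.25×10^5 per well in six-well plates and treated at 100 nM–3 μM for 48 h per legend (72 h per methods note). Lysed in 2X SDS buffer and sonicated; protein quantified by BCA. 20–25 µg run on 12% SDS gels and transferred to PVDF. Blocked in 5% BSA/TBST, primary antibodies overnight, secondary 1 h, ECL detection, β-actin as loading control.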

MCF7 [29] = test: Induction of apoptosis in human MCF7 cells assessed as reduction in Bcl2 protein expression at 100 nM to 3 uM incubated for 48 hrs by immunoblot method; format: functional, cell-based; in short: as §2
MCF7 [30] = test: Induction of apoptosis in human MCF7 cells assessed as downregulation of JNK1 protein expression at 100 nM to 3 uM incubated for 48 hrs by immunoblot method; format: functional, cell-based; in short: as §2
MCF7 [31] = test: Induction of apoptosis in human MCF7 cells assessed as effect on pro-caspase-3 expression at 100 nM to 3 uM incubated for 48 hrs by immunoblot method; format: functional, cell-based; in short: as §2
MCF7 [32] = test: Induction of apoptosis in human MCF7 cells assessed as effect on PARP1 protein expression at 100 nM to 3 uM incubated for 48 hrs by immunoblot method; format: functional, cell-based; in short: as §2
MCF7 [33] = test: Induction of apoptosis in human MCF7 cells assessed as downregulation of c-Jun protein expression 100 nM to 3 uM incubated for 48 hrs by immunoblot method; format: functional, cell-based; in short: as §2

Row | Compound | IC50 (MCF7 [1]) [nM] | IC50 (A-431 [2]) [nM] | IC50 (A-375 [3]) [nM] | IC50 (HeLa [4]) [nM] | inhibition of growth at 1 µM (A-375 [5]) [%] | inhibition of growth at 3 µM (A-375 [6]) [%] | inhibition of growth at 10 µM (A-375 [7]) [%] | inhibition of growth at 30 µM (A-375 [8]) [%] | inhibition of growth at 100 µM (A-375 [9]) [%] | inhibition of growth at 1 µM (A-431 [10]) [%] | inhibition of growth at 3 µM (A-431 [11]) [%] | inhibition of growth at 10 µM (A-431 [12]) [%] | inhibition of growth at 30 µM (A-431 [13]) [%] | inhibition of growth at 100 µM (A-431 [14]) [%] | inhibition of growth at 1 µM (HeLa [15]) [%] | inhibition of growth at 3 µM (HeLa [16]) [%] | inhibition of growth at 10 µM (HeLa [17]) [%] | inhibition of growth at 30 µM (HeLa [18]) [%] | inhibition of growth at 100 µM (HeLa [19]) [%] | inhibition of growth at 1 µM (MCF7 [20]) [%] | other results
1 | N/C(=N\NC(=S)N1CCCC1)c1ccc(F)cn1 | 900 | 1000 | 860 | 1800 | 57.9 | 81.8 | 82.3 | 83.2 | 86.6 | 50.7 | 72.2 | 78.7 | 83.3 | 85.6 | 62.8 | 77.7 | 72.7 | 81.2 | 85.4 | 51 | inhibition of growth at 3 µM (MCF7 [21]): 52.6%; inhibition of growth at 10 µM (MCF7 [22]): 54.5%; inhibition of growth at 30 µM (MCF7 [23]): 60.6%; inhibition of growth at 100 µM (MCF7 [24]): 73%; Activity (MCF7 [25]): Dose-dependent effect; Activity (MCF7 [26]): Dose-dependent effect; inhibition (MCF7 [27]): Dose-dependent effect; Activity (MCF7 [28]): Active; Activity (MCF7 [29]): Active; Activity (MCF7 [30]): Dose-dependent effect; Activity (MCF7 [31]): Active; Activity (MCF7 [32]): Active; Activity (MCF7 [33]): Dose-dependent effect
2 | Cc1cccc(/C(N)=N/NC(=S)N2CCCC2)n1 | 61800 | 4000 | 2900 | 2700 | 13.6 | 51.3 | 55.9 | 60.8 | 66.3 | 21 | 47.2 | 67.6 | 72.2 | 86.8 | 8.7 | 56.8 | 79.2 | 74.5 | 80.1 | 17.4 | inhibition of growth at 3 µM (MCF7 [21]): 26.6%; inhibition of growth at 10 µM (MCF7 [22]): 38.2%; inhibition of growth at 30 µM (MCF7 [23]): 40.1%; inhibition of growth at 100 µM (MCF7 [24]): 61.8%
